Source: PubChem (several laboratories)
Shown are actives, neighbours in structure and some others; about 4.9% of the full set was active somewhere.
STAT1 inh: STAT1 signaling inhibitors, primary screen, cell-based, HTS, luciferase reporter; NIH 3T3 STAT1-luciferase reporter, IFN-gamma, luminescence; inhibition, % at 5.5 µM; hit rate 0.35% among 200,000; AID 920, 2007;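 active = inhibition above a set limit, the mean inhibition across all tested compounds plus 3 SD, cut at about 34% in these data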;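 also: 0% = IFN-gamma with DMSO and 100% = IFN-gamma with 300 µM nifuroxazide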
STAT3 act: IL-6 driven STAT3 reporter potentiators, primary screen, U3A cells, luciferase, luminescence, MLSCN library. IL-6 STAT3-luciferase reporter; 100% = signal with IL-6 EC80 alone. activation (% of control), % at 5.6 µM. hit rate 0.91% among 190,000;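 active = activation above the screen-wide mean of compound activation plus 3 SD, cut at about 130% in these data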;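 also: 0% = background luminescence of wells with medium and substrate only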
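Assay system – human STAT1-deficient U3A cells with stable STAT3-luciferase reporter · Also added – IL-6 (33 ng/mL) · Schedule – compound 1 h, then IL-6 6 h at 37 °C · Technique – reporter luminescence signal · Evaluation – % activation versus median of IL-6-stimulated wells · Benchmarks – IL-6-only wells as 100% reference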
STAT1 act: STAT1 signaling activators, primary screen, cell-based, HTS, luciferase reporter | NIH 3T3 STAT1-luciferase reporter, IFN-gamma, luminescence; 100% = IFN-gamma alone, no compound | activation (% of control), % at 5.5 µM | hit rate 2.6% among 200,000 | AID 932, 2007;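 active = activation above the screen-wide mean activation plus 3 SD, cut at about 130% in these data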;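 also: raw ratio to IFN-gamma control signal so 100% means no change and 0% no light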
NF-kB neuron act: activators of NF-kB expression in neurons, primary screen, cell-based, HTS; hit rate 1.6% among 190,000; human neuronal cells, NF-kB reporter expression; hits give high values; fold change at 12.5 µM; in the data active = fold change above about 3.3
APP 5'UTR act: activators of APP 5'UTR luciferase reporter, primary screen, SH-SY5Y cells; SH-SY5Y APP 5'UTR luciferase reporter, luminescence; zero percent = DMSO vehicle wells; activation, % at 2 µM; hit rate 1% among 190,000; AID 1276, 2008;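 active = activation above a set limit, based on mean plus 3 SD of controls, cut at about 140% in these data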
STAT3 blocker: IL-6 driven STAT3 reporter inhibitors, primary screen, U3A cells, luciferase, luminescence, MLSCN library; IL-6 STAT3-luciferase reporter; host cell line lacks STAT1; inhibition, % at 5.5 µM; hit rate 0.89% among 190,000; AID 862, 2007;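 active = inhibition above the mean inhibition across all screened compounds plus 3 SD, cut at about 44% in these data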;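 also: 0% = DMSO only wells and 100% = 100 µM nifuroxazide control wells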
STAT1 activ conf: STAT1 signaling activators, confirmation, cell-based, HTS, luciferase reporter | hit rate 97% among 1,200 | NIH 3T3 STAT1-luciferase reporter, IFN-gamma potentiation, luminescence; 100% = IFN-gamma EC80 alone, no compound | activation (% of control), % at 5.7 µM | shares compounds with STAT1 act;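 active = activation above a set limit carried over from the earlier primary STAT1 screen, cut at about 140% in these data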;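 also: simple ratio to median IFN-gamma plus DMSO wells so 0% means no light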
NFkB act STAT1ct: NF-kB reporter activators, TNF-alpha stimulated, counter-screen for STAT1 activator project, cell-based, HEK293T, luciferase luminescence. shares compounds with STAT1 act. 100% = TNF-alpha with vehicle only. activation (% of control), % at 5.7 µM. hit rate 43% among 1,200. AID 1306, 2008;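 active = activation above the mean of solvent-only control wells plus 3 SD, set per campaign, cut at about 130% in these data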;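 also: TNF-alpha given at a submaximal dose yielding about 80% of full reporter signal; values are well signal over median control so 100% means no change and 0% no light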
STAT3 act 2: STAT3 reporter activation by STAT1 hits, confirmation, counter-screen for STAT1 activator project, U3A cells, luciferase, luminescence; IL-6; cells lack STAT1; 100 = IL-6 alone, no compound effect; AID 1316, 2008; shares compounds with STAT1 act; hit rate 46% among 1,200; activation (% of control), % at 5.7 µM;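 active = activation above the solvent-only control well mean plus 3 SD, set per plate batch, cut at about 110% in these data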;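 also: 0% = no luminescence and 100% = median IL-6 plus DMSO wells; higher means more STAT3 reporter activation so hits are non-selective activators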
* = called active by the depositor; nt = not tested or not shown.

SMILES | STAT1 inh | STAT3 act | STAT1 act | NF-kB neuron act | APP 5'UTR act | STAT3 blocker | STAT1 activ conf | NFkB act STAT1ct | STAT3 act 2
COc1ccccc1-c1noc(-c2ccccc2)n1 | -83.3 | 98.2 | 176.1* | 5.58* | 125.0 | 6.2 | 212.6* | 141.5* | 116.2*
Brc1ccccc1-n1nnc(-c2ccnc3ccccc23)n1 | 3.0 | nt | 98.6 | 1.39 | 22.3 | nt | nt | nt | nt
CC(=O)N1CCC(=NNC(=O)c2cccs2)CC1 | -67.8 | 109.1 | 159.5* | 1.12 | 116.7 | -10.8 | 118.9 | 109.4 | 104.5
Cc1cccc(-n2ncc3c(NC4CCCCC4)ncnc32)c1 | -70.8 | 86.6 | 167.5* | 7.18* | 180.3* | 16.6 | 239.1* | 138.3* | 102.3
Cc1cc(C(=O)OCC(=O)NCc2ccco2)c(C)o1 | 6.7 | 105.6 | 93.6 | 0.99 | 8.1 | -1.6 | nt | nt | nt
COc1ccc(NC(=O)c2nc3ccccc3s2)cc1 | -68.7 | 66.6 | 160.7* | 7.53* | 207.9* | 41.5 | 231.7* | 96.2 | 99.3
CC(=O)Nc1ccc(-c2csc(Nc3cccc(C)n3)n2)cc1 | -66.2 | 96.6 | 159.9* | 6.15* | 167.6* | 9.2 | 183.9* | 129.1 | 100.0
O=C(N=Nc1c(O)n(Cc2ccccc2)c2ccccc12)c1ccc(O)cc1 | -68.4 | 108.6 | 161.0* | 2.45 | 152.8* | -7.6 | 217.4* | 111.0 | 118.3*
O=C(/C=C/c1ccccc1)Nc1ccc(Cl)cn1 | -60.1 | 100.4 | 155.7* | 3.18 | 79.6 | 8.7 | 208.5* | 120.6 | 95.2
Cc1ccsc1/C=N/NC(=O)c1sccc1C | -58.3 | 97.0 | 153.3* | 3.21 | 135.9* | 9.2 | 173.4* | 129.6 | 111.7*
OC1CCCN(c2c3c(nc4cc(-c5cccc(F)c5)nn24)CCCC3)C1 (stereo not drawn) | -62.2 | 106.1 | 157.8* | 1.26 | 59.8 | -5.8 | 165.9* | 129.9 | 115.9*
Cc1ccc(C(=O)Nc2cccnc2)cc1S(=O)(=O)N1CCOCC1 | 4.2 | 99.6 | 96.1 | 1.62 | -2.1 | 6.2 | nt | nt | nt
COC(=O)c1ccc(COC(=O)c2ccc(CO)cc2)o1 | -5.0 | 103.6 | 104.4 | 1.19 | -8.6 | -6.9 | nt | nt | nt
O=C(Nc1ccc(N2CCCC2)c(Cl)c1)c1ccc([N+](=O)[O-])o1 | -67.3 | 96.3 | 158.9* | 4.27* | -78.5 | 10.5 | 97.8 | 133.5* | 103.5
O=C(COc1ccccc1)NC1=NCCS1 | -24.0 | 107.8 | 122.1 | 1.22 | -6.2 | -11.2 | nt | nt | nt
CCCOc1ccc(N2CC(C(=O)NC3=NCCS3)CC2=O)cc1 (stereo not drawn) | 1.7 | 96.6 | 97.3 | 1.48 | 0.7 | 7.5 | nt | nt | nt
CC(=O)Cc1nsc(Nc2ccc(C)cc2)n1 | -62.5 | 107.6 | 156.5* | 3.15 | 91.7 | -5.5 | 189.5* | 136.8* | 122.4*
CCOC(=O)c1cc(C(=O)OCC)cc(-n2cc(O)c(C(=O)OCC)n2)c1 | 13.9 | 88.2 | 87.3 | 0.7 | -6.7 | 17.6 | nt | nt | nt
COC(=O)C(NC(=O)c1ccco1)(Nc1cc(C)ccn1)C(F)(F)F (stereo not drawn) | -10.9 | 100.2 | 110.0 | 1.02 | 1.7 | -0.6 | nt | nt | nt
c1ccc2c(c1)oc1c(Nc3ccc(CN4CCOCC4)cc3)ncnc12 | -63.2 | 103.2 | 157.8* | 0.41 | 187.1* | 0.0 | 207.4* | 135.4* | 115.4*
O=c1[nH]c(-c2ccccn2)nc2sc(-c3ccccc3)cc12 | -209.7 | 114.7 | 297.6* | 1.57 | -26.6 | -17.4 | 473.2* | 225.0* | 119.5*
O=C(Nc1ncc(Cc2ccccc2Cl)s1)C1CCCO1 (stereo not drawn) | -55.1 | 121.8 | 150.8* | 3.89* | 70.2 | -25.4 | 166.5* | 133.9* | 148.8*
CSc1nc2ccc(NC(=O)c3ccc(=O)n(C)n3)cc2s1 | -31.8 | 98.5 | 127.4 | 1.33 | 31.6 | 6.3 | nt | nt | nt
CCN(CC)c1ccc2cc(C(=O)Nc3ccccn3)c(=O)oc2c1 | -55.9 | 68.1 | 154.2* | 3.58* | 97.0 | 42.4 | 236.2* | 93.3 | 92.5
CC(=O)NC(Cc1ccc(F)cc1)C(=O)NC1CCN(c2ncccc2[N+](=O)[O-])CC1 (stereo not drawn) | -7.2 | 97.0 | 103.4 | 1.1 | 12.0 | 8.3 | nt | nt | nt
SMILES | STAT1 inh | STAT3 act | STAT1 act | NF-kB neuron act | APP 5'UTR act | STAT3 blocker | STAT1 activ conf | NFkB act STAT1ct | STAT3 act 2
Cc1cccc(N2C(=O)CC(c3ccc(F)cc3)C3=C2COC3=O)c1 (stereo not drawn) | 7.5 | 102.3 | 92.0 | 1.05 | 6.6 | 0.7 | nt | nt | nt
O=C(Nc1ccc2c(c1)CCC2)c1ccccc1Br | -59.4 | 89.6 | 154.5* | 1.15 | 218.9* | 14.9 | 218.2* | 138.1* | 112.1*
CN(c1ccc(O)cc1)c1nc(-c2ccccc2)cs1 | -97.2 | 104.1 | 186.4* | 6.87* | 242.8* | -7.6 | 237.8* | 113.5 | 120.1*
CC1=CN2C(=N)/C(=C/c3ccc(Sc4ccc(C)cc4)o3)C(=O)N=C2S1 | -8.0 | 109.5 | 106.9 | 1.35 | -13.2 | -10.1 | nt | nt | nt
Cc1cccc(NC(=S)NNC(=O)c2ccc3c(c2)OCO3)c1 | -22.9 | 90.9 | 120.1 | 1.1 | 133.0 | 11.2 | nt | nt | nt
O=C(Nc1ccc2c(c1)CCC2)c1cccc(F)c1 | -70.2 | 96.7 | 162.5* | 6.8* | 169.7* | 3.8 | 202.3* | 131.4 | 102.0
O=C(NC(=S)Nc1ncccn1)c1ccc(Cl)cc1Cl | -80.4 | 110.6 | 174.0* | 2.22 | 36.3 | -10.5 | 218.3* | 130.5 | 109.5
CC(=O)Nc1cccc(-c2csc(Nc3ncccn3)n2)c1 | -166.8 | 89.2 | 252.3* | 1.72 | 135.1* | 15.2 | 304.0* | 130.3 | 112.9*
NC(=O)COC(=O)c1ccccc1Oc1ccccc1 | 5.2 | 110.0 | 94.8 | 1.19 | -13.2 | -8.1 | nt | nt | nt
CN(CC(=O)OCC(=O)c1c(N)n(C)c(=O)n(C)c1=O)S(=O)(=O)c1ccc(Cl)cc1 | 3.3 | 95.8 | 97.0 | 1.14 | -3.1 | 9.9 | nt | nt | nt
Cc1cc(N2CCN(C)CC2)n2cc(-c3ccc(F)cc3)nc2n1 | -2.9 | 95.8 | 102.6 | 1.32 | -0.9 | 14.9 | nt | nt | nt
COc1ccc2cc(C(N)=O)c(=Nc3ccccc3)oc2c1 | -59.5 | 99.6 | 151.8* | 2.03 | 137.0* | 6.8 | 141.9* | 103.2 | 105.8
CCC(=NCc1ccco1)c1c(C(F)(F)F)[nH]n(-c2nc3ccccc3s2)c1=O | -22.0 | 76.5 | 120.3 | 0.49 | 17.0 | 33.1 | nt | nt | nt
